Publication PMC2861480 (Molecular bioSystems, 2009)

Tests used:
zebrafish embryos = details: for CE (effective concentration to cause no-eyes phenotype): zebrafish embryos
[1] = tested on: β-catenin–TCF activity in 293T cells; assay: In vitro β-catenin–TCF assay; assay type: cell-based; details: 4 μM 3F8 added to the medium, 18 h
Summary of the method: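 293T cells in 24-well plates were transfected with 200 ng superTOPflash reporter plasmid plus 20 ng Renilla luciferase (RLTK) control plasmid. Test compound was added 24 h after transfection and left for 18 h. Cell extracts were assayed sequentially for firefly and Renilla luciferase in a dual-luciferase system, and firefly readings were normalized to Renilla.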

GSK3β = GSK3β (Homo sapiens, UniProt P49841); assay: Kinase profiling; assay type: biochemical, mammalian; details: 5 μM 3F8 in 1% DMSO; panel of 22 kinases
GSK3β, sequence (P49841 whole entry): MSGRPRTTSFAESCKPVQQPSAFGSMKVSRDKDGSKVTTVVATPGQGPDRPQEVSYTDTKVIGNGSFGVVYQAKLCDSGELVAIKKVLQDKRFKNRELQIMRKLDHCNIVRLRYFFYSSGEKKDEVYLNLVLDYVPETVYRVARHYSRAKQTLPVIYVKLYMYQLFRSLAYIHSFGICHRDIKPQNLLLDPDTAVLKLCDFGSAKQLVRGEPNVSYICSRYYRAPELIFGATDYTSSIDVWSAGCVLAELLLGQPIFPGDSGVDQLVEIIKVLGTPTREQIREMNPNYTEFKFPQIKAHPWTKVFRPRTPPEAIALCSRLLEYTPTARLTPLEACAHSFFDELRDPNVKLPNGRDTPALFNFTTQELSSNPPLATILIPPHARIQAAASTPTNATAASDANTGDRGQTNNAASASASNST

| Compound | CE (effective concentration to cause no-eyes phenotype) (zebrafish embryos) | luciferase read out increase (superTOPflash) [1] | inhibition of GSK3β activity (GSK3β) | no-eyes embryos that developed a forebrain and eyes after removal of compound (zebrafish embryos; 2 days of treatment, washed out, scored by 5 dpf) | concentration giving no-eyes phenotype in all embryos (zebrafish embryos; treated at the 2-cell stage) | concentration required for effect on brain development (zebrafish embryos; treated at the 2-somite stage (after gastrulation), no effect at highest dose) | concentration required for no-eyes phenotype (zebrafish embryos; treated at the shield stage) |
| --- | --- | --- | --- | --- | --- | --- | --- |
| COC(=O)c1ccc[cH-]1.O=C1NC(=O)c2c1c1cccnc1c1[n-]c3c(Br)cc(O)cc3c21.[CH+]=O.[Ru] [GSK-3 inhibitor XV, reference compound] | 1 µM | – | – | – | – | – | – |
| CCc1nc2c(c3cc(OC)c(OC)cc13)C(=O)NC2=O [3F8, 5-ethyl-7,8-dimethoxy-1H-pyrrolo[3,4-c]-isoquinoline-1,3-(2H)-dione] | 7.5 µM | approximately 15 fold | 91% | 22% | 3.75 µM | > 75 µM | 11.25 µM |
